Measured values published in ChEMBL document CHEMBL2086239, “Synthesis and biological evaluation of combretastatin-amidobenzothiazole conjugates as potential anticancer agents” (Eur J Med Chem, 2012).
The source made the active and inactive calls. The rule behind the calls is not given here.

Assays:
MCF7 [1] = assay: Cytotoxicity against human MCF7 cells after 48 hrs assessed as inhibition of cell growth at 10 uM after 48 hrs by SRB assay relative to control; type: functional; conditions: MCF7, 48 h, read-out: GI
Outline: (§1)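 SRB protein assay in DMEM with 10% FBS at 37 °C, 5% CO2, 100% relative humidity. Cells seeded in 96-well plates, incubated 24 h, then exposed to drug at 10 µM for 48 h and processed per standard protocol. Absorbance read at 560 nm; growth percentage calculated for test wells relative to control wells.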

HEp-2 = assay: Cytotoxicity against human Hep2 cells after 48 hrs assessed as inhibition of cell growth at 10 uM after 48 hrs by SRB assay relative to control; type: functional; conditions: for inhibition of growth at 10 µM: HEp-2, 48 h, read-out: GI; outline: as §1
IMR-32 = assay: Cytotoxicity against human IMR32 cells after 48 hrs assessed as inhibition of cell growth at 10 uM after 48 hrs by SRB assay relative to control; type: functional; conditions: for inhibition of growth at 10 µM: IMR-32, 48 h, read-out: GI; outline: as §1
COLO 205 = assay: Cytotoxicity against human COLO205 cells after 48 hrs assessed as inhibition of cell growth at 10 uM after 48 hrs by SRB assay relative to control; type: functional; conditions: COLO 205, 48 h, read-out: GI; outline: as §1
THP-1 = assay: Cytotoxicity against human THP1 cells after 48 hrs assessed as inhibition of cell growth at 10 uM after 48 hrs by SRB assay relative to control; type: functional; conditions: THP-1, 48 h, read-out: GI; outline: as §1
PC-3 = assay: Cytotoxicity against human PC3 cells after 48 hrs assessed as inhibition of cell growth at 10 uM after 48 hrs by SRB assay relative to control; type: functional; conditions: PC-3, 48 h, read-out: GI; outline: as §1
A549 = assay: Cytotoxicity against human A549 cells assessed as inhibition of cell growth at 10 uM after 48 hrs by SRB assay relative to control; type: functional; conditions: for inhibition of growth at 10 µM: A549, 48 h, read-out: GI; outline: as §1
MCF7 [2] = assay: Cell cycle arrest in human MCF7 cells assessed as accumulation at G2/M phase at 4 uM after 24 hrs by FACS analysis (reference value: 34.88%); type: functional
MCF7 [3] = assay: Cell cycle arrest in human MCF7 cells assessed as accumulation at G1 phase at 4 uM after 24 hrs by FACS analysis (reference value: 58.33%); type: functional
MCF7 [4] = assay: Cell cycle arrest in human MCF7 cells assessed as accumulation at S phase at 4 uM after 24 hrs by FACS analysis (reference value: 6.79%); type: functional
MCF7 [5] = assay: Inhibition of microtubule organization in human MCF7 cells at 4 uM after 24 hrs by immunofluorescence analysis; type: cell-based
Outline: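 MCF-7 cells were grown in DMEM with 10% fetal calf serum and penicillin/streptomycin at 37 °C and 5% CO2. Cells on cover slips were treated for 24 h, then fixed in 4% paraformaldehyde for 20 min. They were permeabilised with 0.2% Triton X-100, held in methanol at 4 °C overnight and blocked with 1% BSA. Staining used anti-α-tubulin (1:100, 2 h RT), FITC secondary and a DAPI/PI mount, with confocal imaging.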

SMILES	inhibition of growth at 10 µM (MCF7 [1]) [%]	inhibition of growth at 10 µM (HEp-2) [%]	inhibition of growth at 10 µM (IMR-32) [%]	inhibition of growth at 10 µM (COLO 205) [%]	inhibition of growth at 10 µM (THP-1) [%]	inhibition of growth at 10 µM (PC-3) [%]	growth inhibition (GI) (A549)	Activity (MCF7 [2]) [%]	growth inhibition (GI) (IMR-32)	Activity (MCF7 [3]) [%]	Activity (MCF7 [4]) [%]	inhibition of growth at 10 µM (A549) [%]	inhibition (MCF7 [5])	growth inhibition (GI) (HEp-2)
COc1ccc(/C=C\c2cc(OC)c(OC)c(OC)c2)cc1OCC(=O)Nc1ccc2ncsc2c1	19	20	46	11	41	58	inactive	–	–	–	–	–	–	–
COc1ccc(/C=C\c2cc(OC)c(OC)c(OC)c2)cc1OCC(=O)Nc1nc2ccc(C)cc2s1	57	44	–	33	27	22	–	42.82	inactive	41.7	15.53	37	–	–
COC(=O)Nc1nc2cc(C(=O)c3cccs3)ccc2[nH]1	–	–	–	–	–	–	–	–	–	–	–	–	Active	–
CCOc1ccc2nc(NC(=O)COc3cc(/C=C\c4cc(OC)c(OC)c(OC)c4)ccc3OC)sc2c1	35	49	54	45	37	37	–	37.67	–	48.43	13.91	27	–	–
COc1ccc(/C=C\c2cc(OC)c(OC)c(OC)c2)cc1OCC(=O)Nc1nc2ccc(Cl)cc2s1	21	47	51	17	70	41	inactive	–	–	–	–	–	–	–
COc1ccc(/C=C\c2cc(OC)c(OC)c(OC)c2)cc1OCC(=O)Nc1nc2ccc([N+](=O)[O-])cc2s1	69	–	88	46	80	47	–	–	–	–	–	50	–	inactive
COc1cccc2c1C(=O)c1c(O)c3c(c(O)c1C2=O)C[C@@](O)(C(=O)CO)C[C@@H]3O[C@H]1C[C@H](N)[C@H](O)[C@H](C)O1 [DOXORUBICIN]	45	56	73	26	83	75	–	–	–	–	–	52	–	–
COc1ccc(/C=C\c2cc(OC)c(OC)c(OC)c2)cc1OCC(=O)Nc1nc2c(C)cccc2s1	29	–	34	24	19	24	inactive	28.48	–	68.06	3.46	–	–	inactive
COc1ccc(/C=C\c2cc(OC)c(OC)c(OC)c2)cc1OCC(=O)Nc1nc2cc(C)c(C)cc2s1	68	23	55	51	76	36	–	16.37	–	80.59	3.04	41	–	–
